Test results taken from ChEMBL document CHEMBL4411261, “Down-Regulation of the Androgen Receptor by G-Quadruplex Ligands Sensitizes Castration-Resistant Prostate Cancer Cells to Enzalutamide” (J Med Chem, 2018).
Active and inactive are the calls of the source. The rule behind the calls is not given here.

Experiments:
[1] = tested on: LNCaP; assay: Cytotoxicity against human LNCAP cells expressing androgen receptor T877A point mutant assessed as reduction in cell viability after 48 hrs by MTS assay; assay type: functional, cell-based
Outline: (§1)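 Cells kept in RPMI-1640 with 10% fetal calf serum, 37 °C, 5% CO2. Seeded, after 24 h treated with 0.0001, 0.001, 0.01, 0.1, 1 and 10 μM compound (DMSO stocks freshly diluted in medium) for 48 h. MTS added 4 h, absorbance 490 nm; IC50 from curves of % viability inhibition versus DMSO-treated cells against log concentration.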

[2] = tested on: Quadruplex DNA; assay: Stabilization of 5'-FAM/3'-TAMRA labelled AR1 G-quadruplex oligonucleotide (unknown origin) assessed as change in melting temperature t1/2 at 1 uM after 16 hrs in presence of 100 mM K+ by FRET assay; assay type: nucleic-acid assay
Outline: (§2)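 FRET melting: FAM/TAMRA dual-labelled oligos (0.25 μM) folded in 10 mM lithium cacodylate pH 7.4 with 100 mM KCl (95 °C 5 min, cooled 4 h); ligand added at 1 μM final, 16 h room temperature. FAM emission followed 30−95 °C at 1 °C/min; curves normalized 0 to 1, T1/2 at 0.5 fraction.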

[3] = tested on: Quadruplex DNA; assay: Stabilization of AR G-quadruplex oligonucleotide in human 22Rv1 cells assessed as reduction in AR-FL protein level by immunoblotting assay; assay type: cell-based
[4] = tested on: CWR22R; assay: Cytotoxicity against human 22Rv1 cells expressing full length androgen receptor H875Y point mutant assessed as reduction in cell viability after 48 hrs by MTS assay; assay type: functional, cell-based; settings: 22Rv1, 48 h; outline: as §1
[5] = tested on: Quadruplex DNA; assay: Stabilization of AR G-quadruplex oligonucleotide in human LNCAP cells assessed as reduction in AR-FL protein level by immunoblotting assay; assay type: cell-based
Outline: (§3)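 Lysate proteins immunoblotted. Vinculin or β-actin used as loading control, peroxidase-linked secondary antibodies, ECL chemiluminescent detection, autoradiography, densitometric scan. Untreated cells received DMSO.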

[6] = tested on: PC-3; assay: Cytotoxicity against human PC3 cells assessed as reduction in cell viability after 48 hrs by MTS assay; assay type: functional, cell-based; settings: PC-3, 48 h; outline: as §1
[7] = tested on: Quadruplex DNA; assay: Stabilization of 5'-FAM/3'-TAMRA labelled AR3 G-quadruplex oligonucleotide (unknown origin) assessed as change in melting temperature t1/2 at 1 uM after 16 hrs in presence of 100 mM K+ by FRET assay; assay type: nucleic-acid assay; outline: as §2
[8] = tested on: Quadruplex DNA; assay: Stabilization of AR G-quadruplex oligonucleotide in human 22Rv1 cells assessed as reduction in basal AR mRNA expression at IC50 after 6 to 72 hrs by RT-PCR analysis; assay type: cell-based
Outline: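 Transcripts quantified by TaqMan real-time PCR with RNaseP as normalizer; relative quantity versus untreated cells by the 2−ΔΔCt method. Panel genes measured with a 92-gene cancer-mechanism TaqMan array.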

[9] = tested on: DU-145; assay: Cytotoxicity against human DU145 cells assessed as reduction in cell viability after 48 hrs by MTS assay; assay type: functional, cell-based; settings: DU-145, 48 h; outline: as §1
[10] = tested on: Quadruplex DNA; assay: Stabilization of AR G-quadruplex oligonucleotide in human LNCAP cells assessed as reduction in PSA protein level by immunoblotting assay; assay type: cell-based; outline: as §3
[11] = tested on: PNT1A; assay: Cytotoxicity against human PNT1A cells assessed as reduction in cell viability after 48 hrs by MTS assay; assay type: cell-based; outline: as §1
[12] = tested on: Quadruplex DNA; assay: Stabilization of AR G-quadruplex oligonucleotide in human LNCAP cells assessed as reduction in basal AR mRNA expression at IC50 after 6 to 72 hrs by RT-PCR analysis; assay type: cell-based
Outline: (§4)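 Cells grown in RPMI-1640 with 10% fetal calf serum, 37 °C, 5% CO2, treated at an equitoxic concentration. Transcripts quantified by TaqMan real-time RT-PCR, normalized to RNaseP, expressed as relative quantity versus untreated cells (calibrator) by the 2−ΔΔCt method.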

[13] = tested on: Quadruplex DNA; assay: Stabilization of AR G-quadruplex oligonucleotide in human 22Rv1 cells assessed as reduction in AR-Vs protein level by immunoblotting assay; assay type: cell-based
[14] = tested on: Quadruplex DNA; assay: Stabilization of AR G-quadruplex oligonucleotide in human 22Rv1 cells assessed as reduction in AR mRNA expression at IC50 by RT-PCR analysis; assay type: cell-based; settings: TDE = time-dependent effect
[15] = tested on: Quadruplex DNA; assay: Stabilization of AR G-quadruplex oligonucleotide in human LNCAP cells assessed as reduction in AR mRNA expression at IC50 by RT-PCR analysis; assay type: cell-based; settings: TDE = time-dependent effect; outline: as §4
[16] = Stabilization of 5'-FAM/3'-TAMRA labelled CTATAGCGCGCTATAG dsDNA (unknown origin) assessed as change in melting temperature t1/2 at 1 uM after 16 hrs in presence of 100 mM K+ by FRET assay; outline: as §2
[17] = tested on: Quadruplex DNA; assay: Binding affinity to 5'-Biotinylated-AR1 G-quadruplex oligonucleotide (unknown origin) by SPR analysis relative to control; assay type: nucleic-acid assay
[18] = biological target: Quadruplex DNA; assay: Binding affinity to 5'-Biotinylated-AR1 G-quadruplex oligonucleotide (unknown origin) by SPR analysis; assay type: nucleic-acid assay
Outline: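 SPR on streptavidin chip; 5′-biotinylated oligo folded by heating 95 °C 5 min in 10 mM lithium cacodylate, 150 mM KCl, then immobilized at 30 nM to about 600 RU; empty reference cell. Compound 0.7−400 nM in HEPES-KCl (pH 7.4, 0.15 M KCl, 3 mM EDTA) at 40 °C, 40 μL/min, 260 s contact, 600 s dissociation; glycine pH 2.0 regeneration; steady-state affinity fit; at least two independent runs.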

[19] = tested on: Quadruplex DNA; assay: Stabilization of AR G-quadruplex oligonucleotide in human 22Rv1 cells assessed as reduction in AR-FL protein level at IC50 after 48 hrs by Western immunoblot assay; assay type: cell-based
[20] = tested on: Quadruplex DNA; assay: Stabilization of AR G-quadruplex oligonucleotide in human 22Rv1 cells assessed as reduction in AR-VS protein level at IC50 after 48 hrs by Western immunoblot assay; assay type: cell-based

ΔTm [2] | ΔTm [7] | ΔTm [16] | RBA [17] | Kd [18] | Compound | IC50 [1] | Activity [3] | IC50 [4] | Activity [5] | IC50 [6] | Activity [8] | IC50 [9] | Activity [10] | IC50 [11] | Activity [12] | Activity [13] | Activity [14] | Activity [15] | Activity [19] | Activity [20]
0.1 °C | 0.4 °C | < 0.1 °C | – | – | CN1CCN(c2cc3c4c(c(NCCO)cc5c4c2C(=O)N(CCO)C5=O)C(=O)N(CCO)C3=O)CC1 | > 10000 nM | inactive | 7670 nM | inactive | > 10000 nM | inactive | > 10000 nM | inactive | 7070 nM | inactive | inactive | Tde | Tde | – | –
3.6 °C | 6 °C | < 0.1 °C | 47% | 38.3 nM | CN(C)CCCN1C(=O)c2ccc3c4c(c5[nH]c(=O)c(=O)[nH]c5c(c24)C1=O)C(=O)N(CCCN(C)C)C3=O | 10300 nM | – | > 10000 nM | – | > 10000 nM | – | > 10000 nM | – | 1370 nM | – | – | – | – | – | –
8.3 °C | 17 °C | 1 °C | 10% | 182 nM | CN(C)CCCN1C(=O)c2ccc3c4c(c(NCCCCCCCNc5cc6c7c(ccc8c7c5C(=O)N(CCCN(C)C)C8=O)C(=O)N(CCCN(C)C)C6=O)cc(c24)C1=O)C(=O)N(CCCN(C)C)C3=O | 6560 nM | – | 3450 nM | – | > 10000 nM | – | 2190 nM | – | 1890 nM | – | – | – | – | – | –
11.3 °C | 19.7 °C | 1.9 °C | 19% | 92.5 nM | CN(C)CCCN1C(=O)c2ccc3c4c(c(NCCCCNc5cc6c7c(ccc8c7c5C(=O)N(CCCN(C)C)C8=O)C(=O)N(CCCN(C)C)C6=O)cc(c24)C1=O)C(=O)N(CCCN(C)C)C3=O | 1930 nM | – | > 10000 nM | – | 10100 nM | – | 3390 nM | – | 2480 nM | – | – | – | – | – | –
11 °C | 13 °C | 5.1 °C | 43% | 41.2 nM | CN(C)CCCNc1cc2c3c(ccc4c3c1C(=O)N(CCCN(C)C)C4=O)C(=O)N(CCCN(C)C)C2=O | 3400 nM | – | 2430 nM | – | 6320 nM | – | 3880 nM | – | 590 nM | – | – | – | – | – | –
7.2 °C | 10 °C | < 0.1 °C | 52% | 34.2 nM | CN(C)CCN1C(=O)c2ccc3c4c(c(NCCc5ccc(O)c(CN(C)C)c5)cc(c24)C1=O)C(=O)N(CCN(C)C)C3=O | 390 nM | – | 100 nM | – | 320 nM | – | 300 nM | – | 350 nM | – | – | – | – | Active | Active
4.5 °C | 9.3 °C | < 0.1 °C | 41% | 43.9 nM | CN(C)CCN1C(=O)c2ccc3c4c(c(NCC(=O)Nc5ccc(O)c(CO)c5)cc(c24)C1=O)C(=O)N(CCN(C)C)C3=O | 3040 nM | – | 3690 nM | – | > 10000 nM | – | > 10000 nM | – | 1440 nM | – | – | – | – | – | –
5.6 °C | 9 °C | < 0.1 °C | 84% | 21.4 nM | CN(C)CCN1C(=O)c2ccc3c4c(c(C#Cc5ccc(CN(C)C)c(O)c5)cc(c24)C1=O)C(=O)N(CCN(C)C)C3=O | 590 nM | – | 970 nM | – | 340 nM | – | 550 nM | – | 130 nM | – | – | – | – | – | –
